# According to ChEMBL document CHEMBL4033616, “Identification of spirobisnaphthalene derivatives with anti-tumor activities from the endophytic fungus Rhytidhysteron rufulum AS21B” (Bioorg Med Chem, 2017):
# What was measured:
# NCI-H1975 = assay: Cytotoxicity against human NCI-H1975 cells assessed as decrease in cell viability after 72 hrs by CellTiter-Glo assay; type: functional, cell-based; settings: NCI-H1975, 72 h
# Method in brief: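 NSCLC H1975 cells grown to exponential phase in RPMI 1640 with 10% (v/v) fetal calf serum, humidified 5% CO2. Seeded cells were exposed to compounds at the indicated concentrations for 72 h at 37 °C. Viability was read as the ATP level in living cells (CellTiter-Glo).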
# Ramos = assay: Cytotoxicity against human Ramos cells assessed as decrease in cell viability after 24 hrs by CellTiter-Glo assay; type: functional, cell-based
# Method in brief: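 Human lymphoma Ramos cells, expanded to exponential growth in RPMI 1640 plus 10% (v/v) fetal calf serum under humidified 5% CO2. Seeded cells were treated with compounds at the indicated concentrations, 37 °C, 24 h. Viability was measured from the cellular ATP level with the CellTiter-Glo kit.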
SMILES,IC50 (NCI-H1975),IC50 (Ramos)
CO[C@@H]1CC(=O)C2=CCCC3(Oc4cccc5cccc(c45)O3)[C@@H]2[C@@H]1O,10.2 µM,0.461 µM
O=C1C=C[C@@H](O)[C@@H]2C1=CCCC21Oc2cccc3cccc(c23)O1,1.17 µM,0.048 µM
O=C1C2=CCCC3(Oc4cccc5cccc(c45)O3)[C@@H]2[C@H](O)[C@@H]2O[C@H]12,7.3 µM,18 µM
O=C1C=C[C@]2(Oc3cccc4c(O)ccc(c34)O2)c2ccccc21,> 100 µM,15 µM
O=C1CC[C@]23Oc4ccc(O)c5c4[C@@](C=CC5=O)(Oc4cccc1c42)O3,> 100 µM,82.9 µM
CC(=O)O[C@@H]1C=CC(=O)C2=CCCC3(Oc4cccc5cccc(c45)O3)[C@@H]21,0.252 µM,0.018 µM
CO[C@H]1CCC2(Oc3cccc4cccc(c34)O2)C2=C1C(=O)C=CC2=O,> 100 µM,31.7 µM
O[C@H]1[C@@H]2[C@H]([C@@H](O)CCC23Oc2cccc4cccc(c24)O3)[C@@H](O)C[C@@H]1O,> 100 µM,> 100 µM
Oc1cccc2c1[C@@H](O)CCC21Oc2cccc3cccc(c23)O1,> 100 µM,> 100 µM
"O=C1CCC(O)c2cccc(O)c21 (stereo unspecified) [4,8-DIHYDROXY-1-TETRALONE]",50 µM,23.1 µM
CN(C)C/C=C/C(=O)Nc1cc2c(Nc3ccc(F)c(Cl)c3)ncnc2cc1O[C@H]1CCOC1 [AFATINIB],1.97 µM,
C=CC(=O)N1CCC[C@@H](n2nc(-c3ccc(Oc4ccccc4)cc3)c3c(N)ncnc32)C1 [IBRUTINIB],,28.7 µM
O=C1CCC2(Oc3cccc4cccc(c34)O2)c2cccc(O)c21 [PALMARUMYCIN CP2],> 100 µM,18 µM
O=C1CCC2(Oc3cccc4cccc(c34)O2)c2c(O)ccc(O)c21 [PALMARUMYCIN CP17],> 100 µM,33.1 µM
